# Source: PubChem (several laboratories)
# FXN GAA850 act = FXN promoter activators, primary screen, cell-based, luciferase luminescence, HEK293 lucGAA850. HEK293 lucGAA850 FXN promoter luciferase reporter, 24 h; percent of 10 µM SAHA response. activation, % at 6 µM. 0.56% of 360,000 active;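 active means activation above the average of all compounds screened plus 3 SD, cutoff fixed separately per campaign, cut at about 7.5% in these data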;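 further: 0% = DMSO wells and 100% = 10 µM SAHA wells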
# HIV Env fusion = inhibitors of HIV-1 Env-driven cell-cell fusion, primary screen, HeLa-JRFL effector, CEM21 target cells, luciferase. inhibition, % at 12.3 µM. AID 651610, 2012. 1.1% of 360,000 active;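 active means mean replicate inhibition score of at least 50 and every replicate individually at or above 50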;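 further: 0% = plate neutral controls and 100% = maraviroc near 300 nM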
# GalR3 antag = GalR3 antagonists in HEK293 cells, primary screen, cell-based, fluorescence readout | Galanin receptor type 3 (Homo sapiens), O60755 | HEK293 GalR3-CNG cAMP membrane potential fluorescence; galR3 body fused to GalR1 C-terminus | inhibition, % at 3 µM | 0.44% of 360,000 active;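 active means inhibition above the screen-wide average plus 3 SD, cut at about 13% in these data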;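 further: forskolin and galanin both at EC90 stimulate the cells; cAMP rise reported by CNG channel membrane potential dye signal; 0% = forskolin plus galanin with DMSO and 100% = forskolin alone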
# Target sequence (O60755 1-299 limits assumed): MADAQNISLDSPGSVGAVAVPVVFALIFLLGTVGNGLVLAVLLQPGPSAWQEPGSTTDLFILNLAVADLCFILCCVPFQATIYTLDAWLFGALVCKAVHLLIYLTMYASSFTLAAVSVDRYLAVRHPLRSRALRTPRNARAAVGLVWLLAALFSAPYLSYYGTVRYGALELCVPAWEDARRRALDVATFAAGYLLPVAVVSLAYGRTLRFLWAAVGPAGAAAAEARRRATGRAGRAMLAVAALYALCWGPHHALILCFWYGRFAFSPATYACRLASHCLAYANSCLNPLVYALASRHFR
# V-ATPase pH = regulators of yeast V-ATPase proton pumping, primary screen, pHLuorin cytosolic pH fluorescence; S. cerevisiae; response, % at 10 µM; 0.37% of 350,000 active; AID 504577, 2011; in the data active means response mostly above about 7.3%, no sharp cut-off; inactive means mostly below about 5.4%; further: actives read high
# NR2E3 ag-1 = inhibitors of NR2E3-RetCOR corepressor binding, primary screen, NR2E3 agonist project, biochemical, TR-FRET, GST-NR2E3, biotin-RetCOR; AID 2300, 2010; inhibition of corepressor binding, % at 4.78 µM; Photoreceptor-specific nuclear receptor (Homo sapiens), Q9Y5X4; 0.12% of 320,000 active; 1536-well;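 active means percent inhibition above the cutoff of mean plus 3 SD of all tested compounds, set per screening campaign, cut at about 20% in these data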;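 further: 0% = DMSO wells and 100% = biotin wells as full block of FRET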
#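 System: GST-tagged NR2E3 plus biotinylated RetCOR corepressor; Amount: 1.35 nM GST-tagged NR2E3 final; Dosing: single nominal compound dose of 4.8 µM; Schedule: 5 h incubation at 4 °C; Technique: TR-FRET with europium anti-GST and streptavidin-D2, 340 nm excitation; Controls: biotin wells as high control, 0.6% DMSO wells as low control.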
# NR2E3 ag-2 = NR2E3 agonists in two-hybrid cells, primary screen, cell-based, luminescence, CHO-S, Gal4-NCOR/VP16-NR2E3; Photoreceptor-specific nuclear receptor (Homo sapiens), Q9Y5X4; luciferase; inhibition of corepressor binding, % at 3.98 µM; 0.35% of 360,000 active; AID 602229, 2012;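 active means inhibition above the mean of all tested compounds plus 3 SD, cut at about 70% in these data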;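 further: 0% = DMSO with NR2E3 transfected cells and 100% = cells lacking NR2E3 construct; higher means lower luciferase signal from less NR2E3 corepressor binding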
# GalR3 antag conf = GalR3 antagonist hit confirmation, cell-based, fluorescence, triplicate. shares compounds with GalR3 antag. HEK293 GalR3 CNG cAMP biosensor, membrane potential fluorescence; galR3 fused to GalR1 carboxy tail; challenged with forskolin and galanin at EC90. inhibition, % at 3 µM. 59% of 1,600 active. AID 652245, 2013;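 active means inhibition above the primary screen's cutoff, the mean inhibition of all screened compounds plus 3 SD, cut at about 13% in these data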;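 further: 0% = forskolin plus galanin and 100% = forskolin alone with DMSO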
# HEK-CNG parental = nonspecific cAMP agonists in parental HEK-CNG cells, counter-screen for GalR3 antagonist project, cell-based, fluorescence, high throughput | shares compounds with GalR3 antag | HEK293-CNG parental cells, cAMP membrane potential fluorescence; normalised: DMSO wells 0%, forskolin wells 100% | activation, % at 3 µM | 10% of 1,600 active; in the data active means activation above about 1.3%
# Starred values were filed as active, the others as inactive; / = not tested or not shown; [ ] = dose if it differs, or a comment. An excerpt weighted towards active compounds, which were near 2.2% of everything screened.
SMILES,FXN GAA850 act,HIV Env fusion,GalR3 antag,V-ATPase pH,NR2E3 ag-1,NR2E3 ag-2,GalR3 antag conf,HEK-CNG parental
COc1ccccc1/C=N/NC(=O)C(=O)Nc1ccccc1OC(F)(F)C(F)F,4,/,-1,0,1,-3,/,/
CS(=O)(=O)NCCCCNc1ccc(C(F)(F)F)cc1[N+](=O)[O-],7,-9,-7,-1,5,4,/,/
FC(F)(F)c1ccccc1Cc1c(-c2ccco2)nc2c3ccccc3ccn12,/,17,19*,/,/,/,35*,1
C[C@@H]1CN([C@H](C)CO)C(=O)c2cc(NC(=O)c3ccncc3)ccc2O[C@@H](C)CCCCO[C@H]1CN(C)C(=O)Nc1ccc(C(F)(F)F)cc1,/,-7[16.7 µM],/,/,/,/,/,/
CCC(=O)OCCNc1cc(Sc2nc3ccccc3[nH]2)c2nonc2c1[N+](=O)[O-],4,-73,35*,-1,1,9,32*,0
CC(C)(C)NCC(O)Cn1cc(C=O)c2ccccc21 (stereo not given),4,-7,14*,-2,2,21,36*,0
COc1cccc(NC(=O)C(c2ccccc2)N2CCCCC2)c1 (stereo not given),-2,19,-5,1,-1,-26,/,/
O=C(N/N=C/c1cc(Br)ccc1O)C(=O)Nc1ccccc1OC(F)(F)C(F)F,-7,-49,15*,-1,-1,-20,57*,-2
CC(=O)N(C)C[C@H]1Oc2cc(C#Cc3cccc(F)c3)ccc2S(=O)(=O)N([C@@H](C)CO)C[C@H]1C,/,9[16.7 µM],/,/,/,/,/,/
Cc1cc(C(=O)CSc2nc(N)cc(=O)[nH]2)c(C)n1-c1ccc(OC(F)F)cc1,-2,33,14*,1,1,-24,98*,0
CCS(=O)(=O)N1Cc2ccccc2CC1C(=O)Nc1ccccc1OC (stereo not given),3,12,-6,-32,0,14,/,/
COc1ccc(C(=O)N2CCCC(N3CCN(c4ccccc4OC)CC3)C2)c(OC)n1 (stereo not given),-1,3,/,-1,-2,9,3,0
COc1ccc([C@H]2C=C(C(=O)O)O[C@@H](OCCCCO)C2)cc1,3,-8[16.7 µM],17*,-2,-2,1,-1,0
COc1ccc(NC(=O)C(c2ccc(C)cc2)N(C)C(=O)c2ccc(=O)[nH]c2)cc1 (stereo not given),1,-106,13*,1,-2,-23,8,0
Cc1occc1-c1nnc(SCCNCCO)o1,-2,-1,15*,4,2,-2,5,0
O=C(CC1CC1)Nc1ccc2c(c1)[C@@H]1C[C@H](CC(=O)NC3CCCCC3)O[C@H](CO)[C@@H]1O2,/,4[16.7 µM],/,/,/,/,/,/
Cc1noc(C)c1S(=O)(=O)Nc1ccc2c(c1)CC(=O)N([C@@H](C)CO)C[C@H](C)[C@@H](CN(C)CC1CC1)O2,/,-19[16.7 µM],/,/,/,/,/,/
C[C@@H]1CN([C@H](C)CO)C(=O)c2cc(C#CC3CC3)cnc2O[C@H]1CN(C)C(=O)c1ccncc1,/,-16[16.7 µM],/,/,/,/,/,/
COc1ccc(S(=O)(=O)N2CCCCCC2)cc1C(=O)Nc1ccc(C(=O)N(C)C)cc1,1,-15,15*,-4,/,9,5,0
Cc1ccnc(NC(=O)c2cccc(S(=O)(=O)N3CCN(c4ccccc4)CC3)c2)c1,-1,-35,-7,1,-1,-132,/,/
CCOCCCNC(=O)C1CCC(CNS(=O)(=O)c2ccc(OC)cc2)CC1 (stereo not given),0,-6,14*,-1,2,10,42*,1.9*
O=C(NCc1cccnc1)c1cc(C(=O)C2CC2)c[nH]1,1,1,1,-5,1,-1,/,/
CO[C@@H]1CN(C)C(=O)c2ccc(NC(C)=O)cc2OC[C@H](C)N(Cc2cncnc2)C[C@H]1C,/,-3[16.7 µM],/,/,/,/,/,/
COc1cccc(C2=NOC(C(=O)NCC3CCCO3)C2)c1 (stereo not given),-1,-20,35*,4,0,-19,8,0
O=C(C[C@@H]1C[C@H]2c3cc(NC(=O)Nc4ccc(C(F)(F)F)cc4)ccc3O[C@H]2[C@@H](CO)O1)NCc1cccnc1,/,-7[16.7 µM],/,/,/,/,/,/
SMILES,FXN GAA850 act,HIV Env fusion,GalR3 antag,V-ATPase pH,NR2E3 ag-1,NR2E3 ag-2,GalR3 antag conf,HEK-CNG parental
COc1ccc(C(=O)NC2CCCN(Cc3ccccc3F)C2)c(OC)c1OC (stereo not given),-2,7,16*,-2,1,-25,9,0
Cc1ccc(S(=O)(=O)N2CCN(CCO)CC2)cc1-c1nnc2c3ccccc3c(C)nn12,2,-59,30*,-2,-2,-5,43*,2.9*
C[C@@H]1CCCCO[C@@H](CN(C)C(=O)Nc2ccc(F)cc2)[C@@H](C)CN([C@@H](C)CO)C(=O)c2cc(NC(=O)Nc3ccc(F)cc3)ccc2O1,/,15[16.7 µM],/,/,/,/,/,/
COc1ccc(/C=C/C(=O)c2cc3cccc(OC)c3oc2=O)cc1,1,-2,24*,-1,8,10,9,0
CSc1ccc(CN2CCN(Cc3ccc([N+](=O)[O-])cc3)CC2)cc1,-2,31,84*,3,0,17,104*,0
CC(C)NC(=O)NC(=O)COC(=O)Cc1c(F)cccc1Cl,1,-6,25*,-1,-5,-4,14*,0
O=C1c2ccccc2C(=O)N1CCC#Cc1ccc2cc(CCO)oc(=O)c2c1,2,4,13*,2,0,-13,4,0
CCN(CC)S(=O)(=O)c1ccc(NC(=O)c2ccc(CN3CCOCC3)cc2)cc1,-4,64*,101*,3,1,1,106*,-1
CN1CCN(C(=O)C[C@@H]2CC[C@@H](NS(=O)(=O)c3cccc(F)c3)[C@@H](CO)O2)CC1,/,8[16.7 µM],/,/,/,/,/,/
CN(C(=O)COC(=O)c1cc(-c2ccccc2Cl)nc2ccccc12)C1CCS(=O)(=O)C1 (stereo not given),4,7,-6,-7,4,-10,/,/
Clc1ccc(COc2cccc(CNCc3ccncc3)c2)cc1,0,34,32*,-1,3,44,93*,1
